In ChEMBL document CHEMBL4196178, “Structure-Based Drug Design of Potent Pyrazole Derivatives against Rhinovirus Replication” (J Med Chem, 2018):
Active and inactive are the calls of the source.

Key:
[1] = Cytotoxicity against human HeLa Rh cells assessed as reduction in cell viability after 3 days by MTS assay; type: cell-based
[2] = Selectivity index, ratio of CC50 for human HeLa Rh cells to EC50 for Rhinovirus B14 capsid infected in human HeLa Rh cells; type: toxicity, cell-based; conditions: read-out: Ratio CC50/EC50
Procedure, shortened: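 SI = CC₅₀/EC₅₀ for RV-B14 in HeLa Rh cells, both from the same 3-day 35 °C MTS CPE assay. CC₅₀ was obtained by light-microscope scoring of compound-treated uninfected cells, and EC₅₀ from MTS dose-response. Both values were derived by logarithmic interpolation and reported as median ± median absolute deviation.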

[3] = biological target: T1, VP1 capsid protein (Human rhinovirus sp.) (UniProt Q7T664); assay: Inhibition of Rhinovirus B14 capsid infected in human HeLa Rh cells assessed as reduction in viral replication at 1 uM administered 2 hrs before infection measured after 8 hrs post infection by RT-qPCR analysis; type: cell-based
T1 sequence (whole entry): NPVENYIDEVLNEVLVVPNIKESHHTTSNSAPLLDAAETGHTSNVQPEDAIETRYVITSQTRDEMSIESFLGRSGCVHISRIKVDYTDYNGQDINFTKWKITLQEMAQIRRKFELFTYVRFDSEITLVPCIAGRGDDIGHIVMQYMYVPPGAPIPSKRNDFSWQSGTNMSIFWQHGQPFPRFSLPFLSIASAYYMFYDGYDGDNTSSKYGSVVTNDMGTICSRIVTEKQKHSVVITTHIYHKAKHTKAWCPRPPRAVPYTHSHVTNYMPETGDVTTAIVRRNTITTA
Procedure, shortened: (§1)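 HeLa Rh cells adhered overnight, then given 1 µM compound 2 h before, at, or 2, 4 or 6 h after RV-B14 infection. Untreated infected cells served as controls. Cells lysed at 8 h post-infection, DNases heat-inactivated at 75 °C for 15 min. Intracellular viral RNA measured by SYBR one-step qRT-PCR against a gBlock standard series, reported as genome equivalents per sample.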

[4] = tested on: rhinovirus B14; assay: Antiviral activity against Rhinovirus B14 infected in human HeLa Rh cells assessed as reduction in viral replication at 1 uM administered at the time of infection measured after 8 hrs post infection by RT-qPCR analysis; type: functional, organism-based; procedure, shortened: as §1
[5] = tested on: rhinovirus B14; assay: Antiviral activity against Rhinovirus B14 infected in human HeLa Rh cells assessed as reduction in viral replication at 1 uM administered at >= 2 hrs post infection measured after 8 hrs post infection by RT-qPCR analysis; type: functional, organism-based; procedure, shortened: as §1
[6] = biological target: T1, VP1 capsid protein (Human rhinovirus sp.); assay: Inhibition of Rhinovirus B14 capsid infected in human HeLa Rh cells assessed as number of wells with full cytopathic effect at 4 times EC50 concentration after 1st passage measured after 3 days by MTS assay relative to control; type: cell-based; design: scale not given: the % may be the effect or the level left
Procedure, shortened: (§2)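 Confluent HeLa cells were infected with wild-type RV-B14 with compound present at 1x, 2x or 4x in vitro EC₅₀, n=4 wells. Supernatant was diluted 1:10 onto fresh HeLa cells with compound, for four passages. Value is percentage of wells with full CPE.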

[7] = biological target: T1, VP1 capsid protein (Human rhinovirus sp.); assay: Inhibition of Rhinovirus B14 capsid infected in human HeLa Rh cells assessed as number of wells with full cytopathic effect at 2 times EC50 concentration after 1st passage measured after 3 days by MTS assay relative to control; type: cell-based; design: scale not given: the % may be the effect or the level left; procedure, shortened: as §2
[8] = biological target: T1, VP1 capsid protein (Human rhinovirus sp.); assay: Inhibition of Rhinovirus B14 capsid infected in human HeLa Rh cells assessed as number of wells with full cytopathic effect at EC50 concentration after 1st passage measured after 3 days by MTS assay relative to control; type: cell-based; design: scale not given: the % may be the effect or the level left; procedure, shortened: as §2
[9] = tested on: rhinovirus B14; assay: Inhibition of Rhinovirus B14 capsid infected in human HeLa Rh cells assessed as number of wells with full cytopathic effect at 4 times EC50 concentration after 2nd passage measured after 3 days by MTS assay relative to control; type: functional; design: scale not given: the % may be the effect or the level left; procedure, shortened: as §2
[10] = biological target: T1, VP1 capsid protein (Human rhinovirus sp.); assay: Inhibition of Rhinovirus B14 capsid infected in human HeLa Rh cells assessed as number of wells with full cytopathic effect at 2 times EC50 concentration after 2nd passage measured after 3 days by MTS assay relative to control; type: cell-based; design: scale not given: the % may be the effect or the level left; procedure, shortened: as §2
[11] = biological target: T1, VP1 capsid protein (Human rhinovirus sp.); assay: Inhibition of Rhinovirus B14 capsid infected in human HeLa Rh cells assessed as number of wells with full cytopathic effect at EC50 concentration after 2nd passage measured after 3 days by MTS assay relative to control; type: cell-based; design: scale not given: the % may be the effect or the level left; procedure, shortened: as §2
[12] = biological target: T1, VP1 capsid protein (Human rhinovirus sp.); assay: Inhibition of Rhinovirus B14 capsid infected in human HeLa Rh cells assessed as number of wells with full cytopathic effect at 4 times EC50 concentration after 3rd passage measured after 3 days by MTS assay relative to control; type: cell-based; design: scale not given: the % may be the effect or the level left; procedure, shortened: as §2
[13] = biological target: T1, VP1 capsid protein (Human rhinovirus sp.); assay: Inhibition of Rhinovirus B14 capsid infected in human HeLa Rh cells assessed as number of wells with full cytopathic effect at 2 times EC50 concentration after 3rd passage measured after 3 days by MTS assay relative to control; type: cell-based; design: scale not given: the % may be the effect or the level left; procedure, shortened: as §2
[14] = biological target: T1, VP1 capsid protein (Human rhinovirus sp.); assay: Inhibition of Rhinovirus B14 capsid infected in human HeLa Rh cells assessed as number of wells with full cytopathic effect at EC50 concentration after 3rd passage measured after 3 days by MTS assay relative to control; type: cell-based; design: scale not given: the % may be the effect or the level left; procedure, shortened: as §2
[15] = biological target: T1, VP1 capsid protein (Human rhinovirus sp.); assay: Inhibition of Rhinovirus B14 capsid infected in human HeLa Rh cells assessed as number of wells with full cytopathic effect at 4 times EC50 concentration after 4th passage measured after 3 days by MTS assay relative to control; type: cell-based; design: scale not given: the % may be the effect or the level left; procedure, shortened: as §2
[16] = biological target: T1, VP1 capsid protein (Human rhinovirus sp.); assay: Inhibition of Rhinovirus B14 capsid infected in human HeLa Rh cells assessed as number of wells with full cytopathic effect at 2 times EC50 concentration after 4th passage measured after 3 days by MTS assay relative to control; type: cell-based; design: scale not given: the % may be the effect or the level left; procedure, shortened: as §2
[17] = biological target: T1, VP1 capsid protein (Human rhinovirus sp.); assay: Inhibition of Rhinovirus B14 capsid infected in human HeLa Rh cells assessed as number of wells with full cytopathic effect at EC50 concentration after 4th passage measured after 3 days by MTS assay relative to control; type: cell-based; design: scale not given: the % may be the effect or the level left; procedure, shortened: as §2
[18] = biological target: T1, VP1 capsid protein (Human rhinovirus sp.); assay: Inhibition of capsid of VP1 A150V mutant harboring Rhinovirus B14 assessed as reduction of virus induced cytopathic effect at 4 times EC50 concentration after 4th passage measured after 3 days by MTS assay
[19] = biological target: T1, VP1 capsid protein (Human rhinovirus sp.); assay: Inhibition of capsid of VP1 A150V mutant harboring Rhinovirus B14 assessed as reduction of virus induced cytopathic effect at 2 times EC50 concentration after 4th passage measured after 3 days by MTS assay
Procedure, shortened: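 After four passages of RV-B14 on HeLa cells with compound at 1x, 2x or 4x in vitro EC₅₀ (supernatant transferred 1:10 each passage), virus harvested at passage 4 was sequenced for the VP1 region by Sanger sequencing.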

[20] = biological target: T1, VP1 capsid protein (Human rhinovirus sp.); assay: Inhibition of capsid of VP1 C199W mutant harboring Rhinovirus B14 assessed as reduction of virus induced cytopathic effect at 1 times EC50 concentration after 4th passage measured after 3 days by MTS assay
[21] = biological target: T1, VP1 capsid protein (Human rhinovirus sp.); assay: Inhibition of capsid of VP1 V191E mutant harboring Rhinovirus B14 assessed as reduction of virus induced cytopathic effect at 2 times EC50 concentration after 4th passage measured after 3 days by MTS assay

Cn1cc(-c2ccc(CC(O)c3ccc(-n4cccn4)cc3)c([N+](=O)[O-])c2)cn1 (racemic)
0%: Activity [6] | Activity [7] | Activity [8] | Activity [9] | Activity [10] | Activity [11] | Activity [12] | Activity [13] | Activity [15]
247 to 1000 µM: CC50 at 72 h [1]
inactive: Activity [5] | inhibition [18] | inhibition [21]
active: inhibition [3] | Activity [4] | inhibition [19] | inhibition [20]
1240 to 5000: selectivity ratio [2]
50%: Activity [14] | Activity [16] | Activity [17]
